Data from ChEMBL document CHEMBL2401669, “Discovery and structure-activity relationships of ent-Kaurene diterpenoids as potent and selective 11β-HSD1 inhibitors: potential impact in diabetes” (Eur J Med Chem, 2013).

Experiments:
[1] = target: T1, 11-beta-hydroxysteroid dehydrogenase type 2 (Homo sapiens, UniProt P80365); experiment: Inhibition of human 11beta-HSD2
T1 sequence (P80365 whole entry): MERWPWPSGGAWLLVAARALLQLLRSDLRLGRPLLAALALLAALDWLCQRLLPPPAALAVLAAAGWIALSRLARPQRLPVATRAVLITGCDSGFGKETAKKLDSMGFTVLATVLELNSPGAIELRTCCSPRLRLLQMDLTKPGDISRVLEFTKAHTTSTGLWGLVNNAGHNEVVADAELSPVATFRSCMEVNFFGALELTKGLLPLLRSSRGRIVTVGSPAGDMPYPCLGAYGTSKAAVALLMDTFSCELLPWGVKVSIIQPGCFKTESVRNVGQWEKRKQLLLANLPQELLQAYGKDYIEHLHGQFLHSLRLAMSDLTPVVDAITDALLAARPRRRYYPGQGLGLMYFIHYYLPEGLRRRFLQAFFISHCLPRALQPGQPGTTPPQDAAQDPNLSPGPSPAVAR

[2] = target: 11-beta-hydroxysteroid dehydrogenase 1 (Homo sapiens, UniProt P28845); experiment: Inhibition of human 11beta-HSD1 expressed in HEK293 cell microsomes assessed as inhibition of [3H]cortisone conversion to [3H]cortisol by scintillation proximity assay; set-up: species or system Microsome
Sequence of 11-beta-hydroxysteroid dehydrogenase 1 (Homo sapiens, UniProt P28845) (P28845 whole entry): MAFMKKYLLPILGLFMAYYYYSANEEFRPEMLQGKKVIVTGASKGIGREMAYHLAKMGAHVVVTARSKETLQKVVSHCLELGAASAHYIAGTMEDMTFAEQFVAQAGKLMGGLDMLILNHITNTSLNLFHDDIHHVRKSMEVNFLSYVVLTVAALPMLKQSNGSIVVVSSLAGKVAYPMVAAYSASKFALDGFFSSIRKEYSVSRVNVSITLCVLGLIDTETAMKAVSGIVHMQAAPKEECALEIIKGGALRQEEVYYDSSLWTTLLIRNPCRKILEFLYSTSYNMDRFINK
Summary of the method: (§1)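 Enzyme source: microsomal fraction from HEK-293 cells stably transfected with 11β-HSD1 (human or mouse), incubated with NADPH and [3H]cortisone. The [3H]cortisol product is captured by a monoclonal antibody on protein A-coated SPA beads. IC50 is averaged over at least two independent experiments, at least duplicate per concentration.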

[3] = target: 11-beta-hydroxysteroid dehydrogenase 1 (Mus musculus) (UniProt P50172); experiment: Inhibition of mouse 11beta-HSD1 expressed in HEK293 cell microsomes assessed as inhibition of [3H]cortisone conversion to [3H]cortisol at 1 uM by scintillation proximity assay; conditions: Microsome
Sequence of 11-beta-hydroxysteroid dehydrogenase 1 (Mus musculus) (P50172 whole entry, looked up): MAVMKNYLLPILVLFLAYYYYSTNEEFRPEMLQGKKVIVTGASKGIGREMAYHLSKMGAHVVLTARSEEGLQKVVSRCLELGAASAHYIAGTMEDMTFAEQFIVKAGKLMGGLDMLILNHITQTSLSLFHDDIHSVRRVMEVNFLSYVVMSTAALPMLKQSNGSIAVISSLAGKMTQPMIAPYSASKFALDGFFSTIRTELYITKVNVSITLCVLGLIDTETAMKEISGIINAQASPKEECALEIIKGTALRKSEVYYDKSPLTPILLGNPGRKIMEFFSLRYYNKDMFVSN
Summary of the method: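 Primary single-concentration screen in the SPA. Mouse 11β-HSD1 HEK-293 stable-transfectant microsomes are incubated with NADPH and [3H]cortisone, and [3H]cortisol is captured by antibody-coupled protein A SPA beads. Inhibitory ratio is the average of two determinations, with deviation from the average of 10% of the average value.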

Homo sapiens = species on record: Homo sapiens; experiment: selectivity ratio of IC50 for human 11beta-HSD2 to IC50 for human 11beta-HSD1
Summary of the method: (§2)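 Ratio of 11β-HSD2 IC50 to 11β-HSD1 IC50 for the same species (mouse or human). Both IC50s come from microsome-based scintillation proximity assays, averaged over at least two independent experiments with at least duplicate wells per concentration. Only compounds exceeding 50% inhibition in the primary screen were evaluated.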

[4] = target: 11-beta-hydroxysteroid dehydrogenase 1 (Mus musculus, UniProt P50172); experiment: Inhibition of mouse 11beta-HSD1 expressed in HEK293 cell microsomes assessed as inhibition of [3H]cortisone conversion to [3H]cortisol by scintillation proximity assay; set-up: species or system Microsome; summary of the method: as §1
Sequence of 11-beta-hydroxysteroid dehydrogenase 1 (Mus musculus, UniProt P50172) (P50172 whole entry): as the sequence (P50172 whole entry, looked up) above

[5] = target: T2, 11-beta-hydroxysteroid dehydrogenase type 2 (Mus musculus, UniProt P51661); experiment: Inhibition of mouse 11beta-HSD2
T2 sequence (P51661 whole entry): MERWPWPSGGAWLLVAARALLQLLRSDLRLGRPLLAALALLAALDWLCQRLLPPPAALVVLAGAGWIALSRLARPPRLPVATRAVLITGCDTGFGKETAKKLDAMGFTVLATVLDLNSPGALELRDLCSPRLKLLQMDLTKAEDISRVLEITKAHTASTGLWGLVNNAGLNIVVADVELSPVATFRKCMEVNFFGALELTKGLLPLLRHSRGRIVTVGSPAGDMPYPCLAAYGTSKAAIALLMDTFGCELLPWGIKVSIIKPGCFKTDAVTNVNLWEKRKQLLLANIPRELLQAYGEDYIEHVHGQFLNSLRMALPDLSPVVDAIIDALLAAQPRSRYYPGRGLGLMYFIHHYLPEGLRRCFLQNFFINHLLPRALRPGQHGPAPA
Summary of the method: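 Scintillation proximity assay using microsomes containing mouse 11β-HSD2. IC50 is averaged over at least two independent experiments, with at least two replicates per concentration.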

Mus musculus = species on record: Mus musculus; experiment: Selectivity ratio of IC50 for mouse 11beta-HSD2 to IC50 for mouse 11beta-HSD1; summary of the method: as §2

Row | SMILES | IC50 [2] [µM] | inhibition [3] [%] | IC50 [4] [µM] | other results
1 | C=C1C(=O)[C@@]23CC[C@H]4[C@@](C)(CCC[C@@]4(C)C(=O)O)[C@@H]2[C@@H](O)C[C@H]1C3 | – | 25.3 | – | –
2 | C=C1[C@H]2C[C@H](O)[C@H]3[C@]4(C)CCC[C@@](C)(N=C=O)[C@H]4CC[C@]3(C2)[C@@H]1O | – | 16.8 | – | –
3 | C[C@@]12CCC[C@@](C)(C(=O)O)[C@H]1CC[C@@]13C[C@H](CC[C@H]12)[C@@](O)(CO)C3 | 1.24 | – | 3.22 | IC50 [5]: > 1000 µM; IC50 [1]: > 1000 µM; Ratio IC50 (Homo sapiens): > 809; Ratio IC50 (Mus musculus): > 311
4 | C=C1[C@H]2C[C@H](OC(=O)c3ccc(N(C)C)cc3)[C@H]3[C@]4(C)CCC[C@@](C)(C(=O)O)[C@H]4CC[C@]3(C2)[C@@H]1O | – | 34 | – | –
5 | C=C1[C@H]2C[C@H](OC(=O)N3CCOCC3)[C@H]3[C@]4(C)CCC[C@@](C)(C(=O)O)[C@H]4CC[C@]3(C2)[C@@H]1O | – | 35.2 | – | –
6 | C=C1C[C@@]23CC[C@H]4[C@@](C)(CCC[C@@]4(C)C(=O)O)[C@@H]2CC[C@@H]1C3 [KAURENOIC ACID] | – | 82.4 | 0.357 | IC50 [5]: 500 µM; Ratio IC50 (Mus musculus): 1400
7 | C=C1C[C@@]23CC[C@H]4[C@@](C)(CCC[C@@]4(C)NC(=O)Nc4ccc(F)cc4)[C@@H]2CC[C@H]1C3 | 0.331 | 25.9 | > 1 | IC50 [1]: > 100 µM; Ratio IC50 (Homo sapiens): > 302
8 | C=C1[C@@H](O)[C@@]23CC[C@H]4[C@@](C)(CCC[C@@]4(C)C(=O)O)[C@@H]2C=C[C@H]1C3 | – | 19.6 | – | –
9 | C[C@@]12CCC[C@@](C)(C(=O)O)[C@H]1CC[C@@]13C[C@H](C[C@H](O)[C@@H]21)[C@]1(CO1)[C@H]3O | – | 16.8 | – | –
10 | C=C1[C@H]2CC[C@H]3[C@]4(C)CCC[C@@](C)(C(=O)O)[C@H]4CC[C@]3(C2)[C@H]1O | > 1 | 55.5 | 0.259 | IC50 [5]: > 100 µM; Ratio IC50 (Mus musculus): > 387
11 | C[C@@]1(CO)CCC[C@]2(C)[C@@H]1CC[C@@]13C[C@H](CC[C@H]12)[C@@](O)(CO)C3 | 0.91 | – | 2.81 | IC50 [5]: > 1000 µM; IC50 [1]: > 1000 µM; Ratio IC50 (Homo sapiens): > 1100; Ratio IC50 (Mus musculus): > 357
12 | C=C1[C@H]2C[C@H](OC(=S)SC)[C@H]3[C@]4(C)CCC[C@@](C)(C(=O)O)[C@H]4CC[C@]3(C2)[C@@H]1O | 0.771 | 11.1 | > 1 | IC50 [1]: > 100 µM; Ratio IC50 (Homo sapiens): > 130
13 | C=C1[C@H]2CC[C@H]3[C@]4(C)CCC[C@@](C)(C(=O)O)[C@H]4CC[C@]3(C2)[C@@H]1F | – | 56 | – | –
14 | C=C1C[C@@]23CC[C@H]4[C@@](C)(CCC[C@@]4(C)NC(=O)Nc4nccs4)[C@@H]2CC[C@H]1C3 | – | 18.2 | – | –
15 | C=C1[C@H]2C[C@H](O)[C@H]3[C@]4(C)CCC[C@@](C)(NC(=O)NC56CC7CC(CC(C7)C5)C6)[C@H]4CC[C@]3(C2)[C@@H]1O | 0.404 | 20.8 | > 1 | IC50 [1]: 0.7 µM; Ratio IC50 (Homo sapiens): 1.7
16 | C=C1[C@H]2C[C@H](OC(C)=O)[C@H]3[C@]4(C)CCC[C@@](C)(C(=O)O)[C@H]4CC[C@]3(C2)[C@@H]1O | 0.116 | 12.4 | > 1 | IC50 [1]: 229 µM; Ratio IC50 (Homo sapiens): 1970
17 | C=C1C[C@@]23CC[C@H]4[C@@](C)(CCC[C@@]4(C)N=C=O)[C@@H]2CC[C@H]1C3 | – | 55.5 | – | –
18 | C=C1[C@H]2C[C@H](OC(=O)Nc3nccs3)[C@H]3[C@]4(C)CCC[C@@](C)(C(=O)O)[C@H]4CC[C@]3(C2)[C@@H]1O | – | 11.6 | – | –
19 | C[C@H]1[C@H]2C[C@H](O)[C@H]3[C@]4(C)CCC[C@@](C)(C(=O)O)[C@H]4CC[C@]3(C2)[C@@H]1O | – | 11.6 | – | –
20 | C[C@@]12CCC[C@@](C)(C(=O)O)[C@H]1CC[C@]13CC(=O)[C@@H](CC[C@H]12)C3 | – | 19.6 | – | –
21 | C=C1C[C@@]23CC[C@H]4[C@@](C)(CCC[C@@]4(C)NC(=O)NC45CC6CC(CC(C6)C4)C5)[C@@H]2CC[C@H]1C3 | 0.407 | 18.2 | > 1 | IC50 [1]: > 100 µM; Ratio IC50 (Homo sapiens): > 246
22 | C=C1[C@H]2C[C@H](OC(=O)c3ccc(Br)cc3)[C@H]3[C@]4(C)CCC[C@@](C)(C(=O)O)[C@H]4CC[C@]3(C2)[C@@H]1O | – | 32.7 | – | –
23 | C=C1C[C@@]23CC[C@@H]4[C@](C)(CF)CCC[C@@]4(C)[C@@H]2CC[C@H]1C3 | – | 37.7 | – | –
24 | CC1(C)[C@@H](O)CC[C@]2(C)[C@H]3C(=O)C=C4[C@@H]5C[C@@](C)(C(=O)O)CC[C@]5(C)CC[C@@]4(C)[C@]3(C)CC[C@@H]12 | – | 96.7 | – | –

More lines, main results first:

Row | IC50 [2] [µM] | inhibition [3] [%] | IC50 [4] [µM] | SMILES | other results
25 | 0.165 | 16.3 | > 1 | C=C1[C@H]2C[C@H](O)[C@H]3[C@]4(C)CCC[C@@](C)(NC(=O)NC5CCCCC5)[C@H]4CC[C@]3(C2)[C@@H]1O | IC50 [1]: > 100 µM; Ratio IC50 (Homo sapiens): > 605
26 | – | 21.4 | – | C=C1[C@H]2C[C@H](O)[C@H]3[C@]4(C)CCC[C@@](C)(NC(=O)N5CCOCC5)[C@H]4CC[C@]3(C2)[C@@H]1O | –
27 | 0.266 | 52.2 | > 1 | C=C1[C@H]2C[C@H](O)[C@H]3[C@]4(C)CCC[C@@](C)(NC(=O)Nc5cccc6ccccc56)[C@H]4CC[C@]3(C2)[C@@H]1O | IC50 [1]: 1.6 µM; Ratio IC50 (Homo sapiens): 6.2
28 | – | 5.39 | – | C=C1[C@H]2C[C@H](O)[C@H]3[C@]4(C)CCC[C@@](C)(NC(=O)Nc5nccs5)[C@H]4CC[C@]3(C2)[C@@H]1O | –
29 | – | 12.7 | – | C=C1[C@H]2C[C@H](O)[C@H]3[C@]4(C)CCC[C@@](C)(NC(=O)N5CCNCC5)[C@H]4CC[C@]3(C2)[C@@H]1O | –
30 | – | 3.69 | – | C=C1[C@H]2C[C@H](O)[C@H]3[C@]4(C)CCC[C@@](C)(NC(=O)Nc5ccc(C(F)(F)F)cc5)[C@H]4CC[C@]3(C2)[C@@H]1O | –
31 | – | 16.1 | – | C=C1[C@H]2C[C@H](O)[C@H]3[C@]4(C)CCC[C@@](C)(NC(=O)N(C)OC)[C@H]4CC[C@]3(C2)[C@@H]1O | –
32 | – | 9.21 | – | C=C1[C@H]2C[C@H](O)[C@H]3[C@]4(C)CCC[C@@](C)(NC(=O)N5CCCC5)[C@H]4CC[C@]3(C2)[C@@H]1O | –
33 | – | 16.5 | – | C=C1[C@H]2C[C@H](O)[C@H]3[C@]4(C)CCC[C@@](C)(C(=O)O)[C@H]4CC[C@]3(C2)[C@@H]1O | –
34 | – | 25.1 | – | C=C1[C@H]2C[C@H](O)[C@H]3[C@]4(C)CCC[C@@](C)(C(=O)OC)[C@H]4CC[C@]3(C2)[C@@H]1O | –
35 | – | 19.4 | – | C=C1[C@H]2C[C@H](O)[C@H]3[C@]4(C)CCC[C@@](C)(NC(=O)NC)[C@H]4CC[C@]3(C2)[C@@H]1O | –
36 | – | 27.3 | – | C=C1[C@H]2C[C@H](O)[C@H]3[C@]4(C)CCC[C@@](C)(CO)[C@H]4CC[C@]3(C2)[C@@H]1O | –
37 | – | 11.3 | – | C=C1[C@H]2C[C@H](O)[C@H]3[C@]4(C)CCC[C@@](C)(NC(=O)NC(C)(C)C)[C@H]4CC[C@]3(C2)[C@@H]1O | –
38 | 0.0094 | 24.4 | > 1 | C=C1[C@H]2C[C@H](O)[C@H]3[C@]4(C)CCC[C@@](C)(NC(=O)Nc5ccccc5)[C@H]4CC[C@]3(C2)[C@@H]1O | IC50 [1]: > 1000 µM; Ratio IC50 (Homo sapiens): > 10600
39 | – | 21.3 | – | C=C1[C@H]2C[C@H](OC(=O)c3ccccc3)[C@H]3[C@]4(C)CCC[C@@](C)(C(=O)O)[C@H]4CC[C@]3(C2)[C@@H]1O | –
40 | 0.249 | 7.92 | > 1 | C=C1[C@H]2C[C@H](O)[C@H]3[C@]4(C)CCC[C@@](C)(NC(=O)Nc5ccc(F)cc5)[C@H]4CC[C@]3(C2)[C@@H]1O | IC50 [1]: > 100 µM; Ratio IC50 (Homo sapiens): > 402
